≈ marks a conversion by molar mass, not a printed value. Calls of active or inactive are those of the source. No cut-off for these calls is given here.
Legend:
[1] = tested on: Staphylococcus aureus; test: Antibacterial activity against methicillin-resistant Staphylococcus aureus 33922 infected in in vitro pharmacokinetic model assessed as time required to 99% killing at 1500 mg, iv every 8 hrs using 10^8 CFU/ml inoculum; format: functional
[2] = tested on: Staphylococcus aureus; test: Antibacterial activity against methicillin-resistant Staphylococcus aureus 33829 infected in in vitro pharmacokinetic model assessed as time required to 99% killing at 1500 mg, iv every 8 hrs using 10^6 CFU/ml inoculum; format: functional
In short: (§1)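 Single-compartment dilutional in vitro PK model, 10% Mueller-Hinton broth, 37°C, stirred, dilution 132 ml/h. […] Inoculum 10^6 CFU/ml (added 45 min pre-dose) or 10^8 CFU/ml (run overnight). Viable counts by spiral plating, beta-lactamase neutralization, detection limit 10^2 CFU/ml. At least triplicate.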

[3] = tested on: Staphylococcus aureus; test: AUBKC (0 to 48 hrs) in methicillin-resistant Staphylococcus aureus 33922 infected in in vitro pharmacokinetic model at 750 mg, iv every 8 hrs using 10^6 CFU/ml inoculum; format: functional
In short: (§2)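 Single-compartment dilutional in vitro PK model at 37°C in 10% Mueller-Hinton broth, stirred, flow 132 ml/h. […] Inoculum 10^6 CFU/ml added 45 min before dosing, or 10^8 CFU/ml run overnight. Viable counts with β-lactamase neutralisation. AUBKC by log-linear trapezoidal rule, at least triplicate.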

[4] = tested on: Staphylococcus aureus; test: AUBKC (0 to 48 hrs) in methicillin-resistant Staphylococcus aureus 33921 infected in in vitro pharmacokinetic model at 1500 mg, iv every 8 hrs using 10^6 CFU/ml inoculum; format: functional; in short: as §2
[5] = tested on: Staphylococcus aureus; test: Antibacterial activity against methicillin-resistant Staphylococcus aureus 33827 infected in in vitro pharmacokinetic model assessed as reduction in viable count at 750 mg, iv every 8 hrs measured after 24 hrs using 10^8 CFU/ml inoculum; format: functional; in short: as §1
[6] = tested on: Staphylococcus aureus; test: Antibacterial activity against methicillin-resistant Staphylococcus aureus 33827 infected in in vitro pharmacokinetic model assessed as reduction in viable count at 750 mg, iv every 8 hrs measured after 36 hrs using 10^8 CFU/ml inoculum; format: functional; in short: as §1
[7] = tested on: Staphylococcus aureus; test: Antibacterial activity against methicillin-resistant Staphylococcus aureus 33922 infected in in vitro pharmacokinetic model assessed as reduction in viable count at 750 mg, iv every 8 hrs measured after 48 hrs using 10^8 CFU/ml inoculum; format: functional
[8] = tested on: Staphylococcus aureus; test: Antibacterial activity against methicillin-resistant Staphylococcus aureus 33922 infected in in vitro pharmacokinetic model assessed as reduction in viable count at 1500 mg, iv every 8 hrs measured after 12 hrs using 10^8 CFU/ml inoculum; format: functional
[9] = tested on: Staphylococcus aureus; test: Antibacterial activity against methicillin-resistant Staphylococcus aureus 33820 by broth dilution method; format: functional
In short: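 Standard CLSI broth dilution MIC.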

[10] = tested on: Staphylococcus aureus; test: Antibacterial activity against methicillin-resistant Staphylococcus aureus 33922 by 10% MH broth method; format: functional
[11] = tested on: Staphylococcus aureus; test: Antibacterial activity against methicillin-resistant Staphylococcus aureus 33922 infected in in vitro pharmacokinetic model assessed as reduction in viable count at 1500 mg, iv every 8 hrs measured after 36 hrs using 10^8 CFU/ml inoculum; format: functional
[12] = tested on: Staphylococcus aureus; test: Antibacterial activity against methicillin-resistant Staphylococcus aureus 33827 infected in in vitro pharmacokinetic model assessed as reduction in viable count at 1500 mg, iv every 8 hrs measured after 36 hrs using 10^8 CFU/ml inoculum; format: functional; in short: as §1
[13] = tested on: Staphylococcus aureus; test: Antibacterial activity against methicillin-resistant Staphylococcus aureus 33922 infected in in vitro pharmacokinetic model assessed as time required to 99.9% killing at 1500 mg, iv every 8 hrs using 10^8 CFU/ml inoculum; format: functional
[14] = tested on: Staphylococcus aureus; test: AUBKC (0 to 24 hrs) in methicillin-resistant Staphylococcus aureus 33815 infected in in vitro pharmacokinetic model at 750 mg, iv every 8 hrs using 10^8 CFU/ml inoculum; format: functional; in short: as §2
[15] = tested on: Staphylococcus aureus; test: Antibacterial activity against methicillin-resistant Staphylococcus aureus 33922 in in vitro pharmacokinetic model assessed as viable count at 2 times of MIC; format: functional
[16] = tested on: Staphylococcus aureus; test: Antibacterial activity against methicillin-resistant Staphylococcus aureus 33820 infected in in vitro pharmacokinetic model assessed as reduction in viable count at 750 mg, iv every 8 hrs measured after 24 hrs using 10^6 CFU/ml inoculum; format: functional
In short: (§3)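 Single-compartment dilutional in vitro PK model, 37°C, stirred, in 10% Mueller-Hinton broth. […] Inoculum 10^6 CFU/ml from a 24-h plate culture was added 45 min before dosing. Viable counts by spiral plating on nutrient agar with β-lactamase neutralization. Log change was taken from time 0; detection limit 10^2 CFU/ml; at least triplicate.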

[17] = tested on: Staphylococcus aureus; test: Antibacterial activity against methicillin-resistant Staphylococcus aureus 33815 infected in in vitro pharmacokinetic model assessed as reduction in viable count at 750 mg, iv every 8 hrs measured after 24 hrs using 10^6 CFU/ml inoculum; format: functional; in short: as §3
[18] = tested on: Staphylococcus aureus; test: Antibacterial activity against methicillin-resistant Staphylococcus aureus 33829 assessed as viable count at 2 times of MIC after 24 hrs using 10^6 CFU/ml inoculum; format: functional, organism-based
[19] = tested on: Staphylococcus aureus; test: Antibacterial activity against methicillin-resistant Staphylococcus aureus 33921 assessed as viable count at 4 times of MIC after 48 hrs using 10^6 CFU/ml inoculum; format: functional, organism-based
[20] = tested on: Staphylococcus aureus; test: Antibacterial activity against methicillin-resistant Staphylococcus aureus 33922 assessed as viable count at 4 times of MIC after 48 hrs using 10^6 CFU/ml inoculum; format: functional, organism-based
[21] = tested on: Staphylococcus aureus; test: T>MIC for 1-log drop in count in methicillin-sensitive Staphylococcus aureus 5956 in in vitro pharmacokinetic model after 24 hrs using 10^6 CFU/ml inoculum; format: functional
In short: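 Dose-ranging: 7–13 simulated regimens per strain giving T>MIC of 0–100% (MIC from 10% MHB), at 106 or 10^8 CFU/ml as stated.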

[22] = tested on: Staphylococcus aureus; test: T>MIC for 3-log drop in count in methicillin-resistant Staphylococcus aureus 33827 in in vitro pharmacokinetic model after 24 hrs using 10^6 CFU/ml inoculum; format: functional
[23] = tested on: Staphylococcus aureus; test: T>MIC for 4-log drop in count in methicillin-resistant Staphylococcus aureus 33820 in in vitro pharmacokinetic model after 24 hrs using 10^6 CFU/ml inoculum; format: functional
[24] = tested on: Staphylococcus aureus; test: T>MIC for 1-log drop in count in methicillin-resistant Staphylococcus aureus 33922 in in vitro pharmacokinetic model after 24 hrs using 10^8 CFU/ml inoculum; format: functional
[25] = tested on: Staphylococcus aureus; test: Antibacterial activity against methicillin-resistant Staphylococcus aureus 33827 infected in in vitro pharmacokinetic model assessed as reduction in viable count at 1500 mg, iv every 8 hrs measured after 36 hrs using 10^6 CFU/ml inoculum; format: functional; in short: as §1
[26] = tested on: Staphylococcus aureus; test: Antibacterial activity against methicillin-resistant Staphylococcus aureus 33827 infected in in vitro pharmacokinetic model assessed as reduction in viable count at 1500 mg, iv every 8 hrs measured after 48 hrs using 10^6 CFU/ml inoculum; format: functional; in short: as §1
[27] = tested on: Staphylococcus aureus; test: Antibacterial activity against methicillin-resistant Staphylococcus aureus 33820 infected in in vitro pharmacokinetic model assessed as time required to 99.9% killing at 750 mg, iv every 8 hrs using 10^6 CFU/ml inoculum; format: functional
[28] = tested on: Staphylococcus aureus; test: Antibacterial activity against methicillin-resistant Staphylococcus aureus 33921 infected in in vitro pharmacokinetic model assessed as time required to 99.9% killing at 1500 mg, iv every 8 hrs using 10^6 CFU/ml inoculum; format: functional

C[C@@H](O)[C@H]1C(=O)N2C(C(=O)O)=C(S[C@H]3C[C@@H](C(=O)N4CC[C@H](NC(=O)CNC(=N)N)C4)N(C)C3)[C@H](C)[C@H]12 [TOMOPENEM]
Time [1]: 16 h
Time [2]: 7 h
AUBC [3]: 27.7 log10CFU/ml.hr
AUBC [4]: 38.1 log10CFU/ml.hr
log10CFU/ml [5]: 5.2
log10CFU/ml [6]: 5
log10CFU/ml [7]: 5.8
log10CFU/ml [8]: 1.5
MIC [9]: 16 µg/mL (≈ 29.8 µM)
MIC [10]: 0.25 µg/mL (≈ 0.465 µM)
log10CFU/ml [11]: 5.2
log10CFU/ml [12]: 6
Time [13]: 24 h
AUBC [14]: 100 log10CFU/ml.hr
log10CFU/ml [15]: 8.3
log10CFU/ml [16]: 4.2
log10CFU/ml [17]: 4.2
Activity [18]: inactive
Activity [19]: Active
Activity [20]: inactive
fT>MIC [21]: 7.4%
fT>MIC [22]: 43%
fT>MIC [23]: 36.2%
fT>MIC [24]: 2%
log10CFU/ml [25]: 4
log10CFU/ml [26]: 3.6
Time [27]: 12 h
Time [28]: 12 h

From ChEMBL document CHEMBL1255300, “Pharmacodynamics of the antibacterial effect and emergence of resistance to tomopenem, formerly RO4908463/CS-023, in an in vitro pharmacokinetic model of Staphylococcus aureus infection” (Antimicrob Agents Chemother, 2008)
